According to ChEMBL document CHEMBL4196050, “Design, synthesis, and biological evaluation of compounds with a new scaffold as anti-neuroinflammatory agents for the treatment of Alzheimer's disease” (Eur J Med Chem, 2018):
Active and inactive are the calls of the source. No cut-off for these calls is given here.

What was measured:
BV-2 [1] = test: Antineuroinflammatory activity in mouse BV2 cells assessed as inhibition of LPS-induced TNFalpha production after 24 hrs by ELISA; assay type: functional, cell-based; details: BV-2, 24 h
Summary of the method: (§1)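 BV2 cells plated at 4 × 10⁵ cells/mL, grown 48 h, medium replaced with DMEM. Compound added first, then LPS; incubated 24 h at 37 °C. TNF-α or IL-1β in culture medium measured by ELISA. % inhibition = (F_L − F_C)/(F_L − F₀) × 100 against LPS-only and unstimulated cells. IC50 by nonlinear regression of ≥3 independent experiments, mean SEM.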

BV-2 [2] = test: Antineuroinflammatory activity in mouse BV2 cells assessed as inhibition of LPS-induced IL-1beta production after 24 hrs by ELISA; assay type: functional, cell-based; details: BV-2, 24 h; summary of the method: as §1
[3] = Permeability of the compound after 10 hrs by PAMPA; assay type: ADME; details: read-out: permeability
Summary of the method: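 PAMPA-BBB: filter coated with porcine brain lipid in dodecane (20 mg/mL); acceptor PBS/EtOH (7:3). DMSO stocks (5 mg/mL) diluted 50-fold in PBS/EtOH into donor wells. Sandwich left 10 h at 25 °C; acceptor concentration read by UV plate reader. Pe from volumes, filter area, time and acceptor/equilibrium absorbance. Means SD of ≥3 experiments; Pe > 4.7 × 10⁻⁶ cm/s taken as BBB-permeable.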

BV-2 [4] = test: Antineuroinflammatory activity in mouse BV2 cells assessed as inhibition of LPS-induced NO production pretreated for 30 mins followed by LPS stimulation and measured after 24 hrs by Griess assay; assay type: functional, cell-based
Summary of the method: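 BV2 microglia plated at 4 × 10⁵ cells/mL and grown 48 h, then medium replaced. Compounds at various concentrations given 30 min before LPS; incubated 24 h at 37 °C. Equal volume of Griess reagent added to medium, 10 min at room temperature, absorbance read at 540 nm. % inhibition = (F_L − F_C)/(F_L − F₀) × 100. IC50 by nonlinear regression, ≥3 independent experiments, mean SEM.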

[5] = molecular target: T1, NF-kappa-B inhibitor alpha (Mus musculus) (UniProt Q9Z1E3); test: Inhibition of LPS-induced IkappaBalpha phosphorylation in mouse BV2 cells up to 10 uM preincubated for 30 mins followed by LPS-stimulation for 16 hrs by Western blot analysis; assay type: cell-based
T1 sequence (whole entry): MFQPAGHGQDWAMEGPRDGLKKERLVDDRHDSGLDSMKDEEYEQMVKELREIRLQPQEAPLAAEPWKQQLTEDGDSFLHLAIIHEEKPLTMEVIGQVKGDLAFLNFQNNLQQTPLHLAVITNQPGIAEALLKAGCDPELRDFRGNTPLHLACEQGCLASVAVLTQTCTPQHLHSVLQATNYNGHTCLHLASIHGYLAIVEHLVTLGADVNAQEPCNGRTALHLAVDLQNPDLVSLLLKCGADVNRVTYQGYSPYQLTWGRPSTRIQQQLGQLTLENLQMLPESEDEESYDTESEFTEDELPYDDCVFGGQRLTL
Summary of the method: (§2)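 BV2 cells in 6-well plates, with or without compound 30 min, then with or without LPS for 16 h. Lysed in RIPA with protease and phosphatase inhibitors; cytoplasmic and nuclear fractions separated; protein by BCA. Run on 10% SDS-PAGE, PVDF, milk/TBST block 2 h, primary antibody 4 °C overnight, secondary 2 h at room temperature, chemiluminescence. Phospho-ERK1/2 (Thr202/Tyr204), p38 (Thr180/Tyr182), JNK (Thr183/Tyr185), IκBα (Ser32); GAPDH and Lamin B references. Three independent experiments.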

[6] = molecular target: Mitogen-activated protein kinase 1 and 3 (ERK2 and ERK1) (Mus musculus) (UniProt P63085+Q63844); test: Inhibition of LPS-induced ERK1/2 phosphorylation in mouse BV2 cells up to 10 uM preincubated for 30 mins followed by LPS-stimulation for 16 hrs by Western blot analysis; assay type: cell-based; summary of the method: as §2
BV-2 [7] = test: Antineuroinflammatory activity in mouse BV2 cells assessed as inhibition of LPS-induced iNOS production pretreated for 30 mins followed by LPS stimulation for 16 hrs by Western blot analysis; assay type: functional, cell-based
Mus musculus = species: Mus musculus; test: Inhibition of LPS-induced JNK phosphorylation in mouse BV2 cells up to 10 uM preincubated for 30 mins followed by LPS-stimulation for 16 hrs by Western blot analysis; assay type: cell-based; summary of the method: as §2
[8] = molecular target: MAP kinase p38 (Mus musculus) (UniProt P47811+O08911+Q9WUI1+Q9Z1B7); test: Inhibition of LPS-induced p38 phosphorylation in mouse BV2 cells up to 10 uM preincubated for 30 mins followed by LPS-stimulation for 16 hrs by Western blot analysis; assay type: cell-based; summary of the method: as §2
[9] = molecular target: Transcription factor p65 (Mus musculus) (UniProt Q04207); test: Inhibition of LPS-induced p65 translocation from cytoplasm to nucleus in mouse BV2 cells up to 10 uM preincubated for 30 mins followed by LPS-stimulation for 16 hrs by Western blot analysis; assay type: cell-based; summary of the method: as §2
[10] = Anti-inflammatory activity in LPS-induced mouse N9 cells assessed as reduction in IL-1beta production pretreated for 18 hrs followed LPS stimulation and measured after 48 hrs by ELISA; assay type: functional, cell-based

Chain of Transcription factor p65 (Mus musculus) (Q04207 whole entry): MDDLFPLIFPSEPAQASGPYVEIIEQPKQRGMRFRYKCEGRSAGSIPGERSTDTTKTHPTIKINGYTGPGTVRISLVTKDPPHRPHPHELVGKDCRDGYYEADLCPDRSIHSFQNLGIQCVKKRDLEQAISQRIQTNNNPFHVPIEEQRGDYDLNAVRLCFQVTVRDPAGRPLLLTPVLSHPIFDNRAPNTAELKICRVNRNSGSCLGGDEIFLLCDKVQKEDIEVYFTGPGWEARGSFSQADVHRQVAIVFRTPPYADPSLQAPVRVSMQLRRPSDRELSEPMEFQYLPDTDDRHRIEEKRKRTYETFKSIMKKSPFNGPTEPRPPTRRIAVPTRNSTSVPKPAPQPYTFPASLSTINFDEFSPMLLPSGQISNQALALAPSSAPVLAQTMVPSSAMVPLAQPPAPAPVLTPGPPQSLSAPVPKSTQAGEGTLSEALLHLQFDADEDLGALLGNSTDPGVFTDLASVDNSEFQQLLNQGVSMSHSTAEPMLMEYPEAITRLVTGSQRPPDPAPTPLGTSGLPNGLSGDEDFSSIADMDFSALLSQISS
Chain of Mitogen-activated protein kinase 1 and 3 (ERK2 and ERK1) (Mus musculus) (P63085 whole entry, looked up): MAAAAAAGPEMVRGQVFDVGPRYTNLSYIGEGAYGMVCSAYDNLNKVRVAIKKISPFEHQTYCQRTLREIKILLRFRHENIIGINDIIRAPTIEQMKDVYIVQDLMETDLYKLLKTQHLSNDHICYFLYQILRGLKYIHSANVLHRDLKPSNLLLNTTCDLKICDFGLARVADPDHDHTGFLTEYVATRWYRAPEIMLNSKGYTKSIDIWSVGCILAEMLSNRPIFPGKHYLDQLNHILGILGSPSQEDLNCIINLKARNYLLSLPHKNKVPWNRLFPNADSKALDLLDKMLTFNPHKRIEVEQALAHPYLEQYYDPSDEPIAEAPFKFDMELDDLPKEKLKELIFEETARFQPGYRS
Chain of Mitogen-activated protein kinase 1 and 3 (ERK2 and ERK1) (Mus musculus) (Q63844 whole entry, looked up): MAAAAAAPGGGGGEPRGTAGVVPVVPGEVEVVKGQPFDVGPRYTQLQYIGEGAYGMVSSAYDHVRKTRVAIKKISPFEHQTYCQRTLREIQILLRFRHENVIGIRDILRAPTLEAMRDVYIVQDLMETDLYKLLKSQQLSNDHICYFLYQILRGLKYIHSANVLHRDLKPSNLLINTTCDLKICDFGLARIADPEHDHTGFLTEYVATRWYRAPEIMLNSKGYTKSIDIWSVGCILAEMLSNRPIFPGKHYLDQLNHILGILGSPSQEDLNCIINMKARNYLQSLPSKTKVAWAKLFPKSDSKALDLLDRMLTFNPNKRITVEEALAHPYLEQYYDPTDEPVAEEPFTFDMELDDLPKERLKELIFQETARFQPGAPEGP

Row | SMILES | IC50 (BV-2 [1]) | IC50 (BV-2 [2]) | Papp at 10 h [3] | IC50 (BV-2 [4]) | inhibition [5] | inhibition [6] | inhibition (BV-2 [7]) | inhibition (Mus musculus) | inhibition [8] | inhibition [9] | IC50 [10]
1 | O=C(/C(=C/c1ccc(Cl)cc1)c1cccc(C(F)(F)F)c1)N1CCN(c2ncccn2)CC1 | 43.1 µM | 21.9 µM | 5.1 ×10⁻⁶ cm/s | 26.9 µM |  |  |  |  |  |  | 
2 | O=C(/C(=C/c1ccc(C(F)(F)F)cc1)c1cccc(C(F)(F)F)c1)N1CCN(c2ncccn2)CC1 | 6.9 µM | 4.2 µM | 9.3 ×10⁻⁶ cm/s | 6.5 µM |  |  |  |  |  |  | 
3 | COc1ccccc1/C=C(/C(=O)N1CCN(c2ncccn2)CC1)c1ccc(F)cc1 | 23.7 µM | 18.4 µM | 13.8 ×10⁻⁶ cm/s | 9.9 µM |  |  |  |  |  |  | 
4 | Oc1ccc(/C=C/c2cc(O)cc(O)c2)cc1 [RESVERATROL] | 9.5 µM | 8.7 µM | 1.1 ×10⁻⁶ cm/s | 11.1 µM |  |  |  |  |  |  | 
5 | O=C(/C(=C/c1cccc(Cl)c1)c1cccc(C(F)(F)F)c1)N1CCN(c2ncccn2)CC1 | 26.7 µM | 15.2 µM | 10.7 ×10⁻⁶ cm/s | 37.2 µM |  |  |  |  |  |  | 
6 | COc1ccc(O)c(/C=C(/C(=O)N2CCN(c3ncccn3)CC2)c2ccccc2)c1 | 36.4 µM | 11.4 µM | 14.1 ×10⁻⁶ cm/s | 48.1 µM |  |  |  |  |  |  | 
7 | O=C(/C(=C/c1cccc(Cl)c1)c1ccc(F)cc1)N1CCN(c2ncccn2)CC1 | 9.4 µM | 11.9 µM | 9.4 ×10⁻⁶ cm/s | 11 µM |  |  |  |  |  |  | 
8 | COc1ccccc1/C=C(/C(=O)N1CCN(c2ncccn2)CC1)c1ccccc1 | 21.3 µM | 31.6 µM | 12.3 ×10⁻⁶ cm/s | 7.9 µM |  |  |  |  |  |  | 
9 | O=C(/C(=C/c1ccccc1)c1cccc(C(F)(F)F)c1)N1CCN(c2ncccn2)CC1 | > 50 µM | 25.3 µM | 7.2 ×10⁻⁶ cm/s | 39.8 µM |  |  |  |  |  |  | 
10 | O=C(/C(=C/c1ccc(F)cc1)c1ccc(F)cc1)N1CCN(c2ncccn2)CC1 | 37.5 µM | 25.7 µM | 14.3 ×10⁻⁶ cm/s | > 50 µM |  |  |  |  |  |  | 
11 | O=C(/C(=C/c1ccccc1Cl)c1ccc(F)cc1)N1CCN(c2ncccn2)CC1 | 10.9 µM | 5.2 µM | 11.3 ×10⁻⁶ cm/s | 7.3 µM |  |  |  |  |  |  | 
12 | COc1ccccc1/C=C(/C(=O)N1CCN(c2ncccn2)CC1)c1cccc(C(F)(F)F)c1 | 34.7 µM | 41.2 µM | 9.7 ×10⁻⁶ cm/s | 31.7 µM |  |  |  |  |  |  | 
13 | COc1ccc(/C=C(/C(=O)N2CCN(c3ncccn3)CC2)c2cccc(C(F)(F)F)c2)cc1 | 26.5 µM | 15.2 µM | 14.7 ×10⁻⁶ cm/s | 22.4 µM |  |  |  |  |  |  | 
14 | O=C(/C(=C/c1ccc(Cl)cc1)c1ccccc1)N1CCN(c2ncccn2)CC1 | > 50 µM | > 50 µM | 7.4 ×10⁻⁶ cm/s | > 50 µM |  |  |  |  |  |  | 
15 | COc1ccc(O)c(/C=C(/C(=O)N2CCN(c3ncccn3)CC2)c2cccc(C(F)(F)F)c2)c1 | > 50 µM | > 50 µM | 12.7 ×10⁻⁶ cm/s | 42.6 µM |  |  |  |  |  |  | 
16 | O=C(/C(=C/C=C/c1ccccc1)c1cccc(C(F)(F)F)c1)N1CCN(c2ncccn2)CC1 | 2.6 µM | 0.5 µM | 12.6 ×10⁻⁶ cm/s | 1 µM | inactive | Active | Dose-dependent effect | Active | Active | inactive | 
17 | O=C(/C(=C/c1ccccc1)c1ccc(F)cc1)N1CCN(c2ncccn2)CC1 | 15.2 µM | 10.2 µM | 11.2 ×10⁻⁶ cm/s | 8.1 µM |  |  |  |  |  |  | 
18 | O=C(/C(=C/c1ccccc1Cl)c1ccccc1)N1CCN(c2ncccn2)CC1 | 17.6 µM | 9.3 µM | 9.4 ×10⁻⁶ cm/s | 10.1 µM |  |  |  |  |  |  | 
19 | O=C(/C(=C/c1ccc(C(F)(F)F)cc1)c1ccccc1)N1CCN(c2ncccn2)CC1 | 21.6 µM | 11.3 µM | 8.2 ×10⁻⁶ cm/s | 14.9 µM |  |  |  |  |  |  | 
20 | O=C(/C(=C/c1ccc(Cl)cc1)c1ccc(F)cc1)N1CCN(c2ncccn2)CC1 | 17.8 µM | 36.4 µM | 7.8 ×10⁻⁶ cm/s | 25.1 µM |  |  |  |  |  |  | 
21 | O=C(/C(=C/c1ccc(C(F)(F)F)cc1)c1ccc(F)cc1)N1CCN(c2ncccn2)CC1 | 6.6 µM | 8.9 µM | 7.6 ×10⁻⁶ cm/s | 3 µM |  |  |  |  |  |  | 
22 | COc1ccc(/C=C(/C(=O)N2CCN(c3ncccn3)CC2)c2ccc(F)cc2)cc1 | 41.3 µM | 42.9 µM | 10.5 ×10⁻⁶ cm/s | 23.1 µM |  |  |  |  |  |  | 
23 | O=C(/C(=C/c1ccc(F)cc1)c1cccc(C(F)(F)F)c1)N1CCN(c2ncccn2)CC1 | 19.8 µM | 31.2 µM | 12.3 ×10⁻⁶ cm/s | 15.6 µM |  |  |  |  |  |  | 
24 | Cc1cc(-c2ccccc2)nnc1C(=O)N1CCN(c2ncccn2)CC1 |  |  |  |  |  |  |  |  |  |  | 0.0034 µM
25 | O=C(/C(=C/C=C/c1ccccc1)c1ccc(F)cc1)N1CCN(c2ncccn2)CC1 | 5.9 µM | 2.4 µM | 14.9 ×10⁻⁶ cm/s | 7.9 µM |  |  |  |  |  |  | 
26 | COc1ccc(O)c(/C=C(/C(=O)N2CCN(c3ncccn3)CC2)c2ccc(F)cc2)c1 | > 50 µM | > 50 µM | 6.4 ×10⁻⁶ cm/s | 46.8 µM |  |  |  |  |  |  | 
27 | O=C(/C(=C/c1ccccc1)c1ccccc1)N1CCN(c2ncccn2)CC1 | 35.4 µM | > 50 µM | 14.3 ×10⁻⁶ cm/s | 17.8 µM |  |  |  |  |  |  | 
28 | O=C(/C(=C/c1cccc(Cl)c1)c1ccccc1)N1CCN(c2ncccn2)CC1 | 16.2 µM | 7.8 µM | 11.2 ×10⁻⁶ cm/s | 12.6 µM |  |  |  |  |  |  | 
29 | COc1ccc(/C=C(/C(=O)N2CCN(c3ncccn3)CC2)c2ccccc2)cc1 | 16.9 µM | 3.4 µM | 10.3 ×10⁻⁶ cm/s | 9.5 µM |  |  |  |  |  |  | 
30 | O=C(/C(=C/c1ccccc1Cl)c1cccc(C(F)(F)F)c1)N1CCN(c2ncccn2)CC1 | 25.1 µM | 18.4 µM | 15.1 ×10⁻⁶ cm/s | 19.9 µM |  |  |  |  |  |  | 
